pEC50, pIC50, pKi: −log10 of the molar value. Converted amounts (≈) assume the structure as drawn. Read-outs that look alike come from different tables or passages of the source.
Columns and labels:
[1] = Solubility limit of honokiol in polymerase buffer; type: physicochemical
[2] = cited from earlier work
[3] = target: human DNA polymerase β (pol β) (Homo sapiens, UniProt P06746); experiment: Steady-state primer extension assay, pol β; type: biochemical
GM12878 cells = experiment: MTS assay of cell proliferation, GM12878; type: cell-based, human; settings: Homo sapiens, 24 h, GM12878, 24 h incubation
How it was run: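 Lymphoblasts grown in RPMI 1640 with 15% FBS at 37 °C and 5% CO2. Plated at 5 × 10^3 per well, grown 24 h, then exposed 24 or 72 h to test compound alone or with 10 μM lignan inhibitor added. DMSO 0.2% final; vehicle controls. MTS/PMS in PBS pH 7.2 for 4 h at 37 °C; A492; cell-free background. Triplicate; normalized absorbance fitted for IC50 with 95% CI.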

pol β = pol β (Homo sapiens, UniProt P06746); experiment: Presteady-state burst kinetics; type: biochemical; settings: modeling with a noncompetitive inhibition scheme (Figure S10)
[4] = target: T1, human DNA polymerase η (pol η) (Homo sapiens, UniProt Q9Y253); experiment: Steady-state primer extension assay, pol η; type: biochemical
T1 sequence (Q9Y253 1-713): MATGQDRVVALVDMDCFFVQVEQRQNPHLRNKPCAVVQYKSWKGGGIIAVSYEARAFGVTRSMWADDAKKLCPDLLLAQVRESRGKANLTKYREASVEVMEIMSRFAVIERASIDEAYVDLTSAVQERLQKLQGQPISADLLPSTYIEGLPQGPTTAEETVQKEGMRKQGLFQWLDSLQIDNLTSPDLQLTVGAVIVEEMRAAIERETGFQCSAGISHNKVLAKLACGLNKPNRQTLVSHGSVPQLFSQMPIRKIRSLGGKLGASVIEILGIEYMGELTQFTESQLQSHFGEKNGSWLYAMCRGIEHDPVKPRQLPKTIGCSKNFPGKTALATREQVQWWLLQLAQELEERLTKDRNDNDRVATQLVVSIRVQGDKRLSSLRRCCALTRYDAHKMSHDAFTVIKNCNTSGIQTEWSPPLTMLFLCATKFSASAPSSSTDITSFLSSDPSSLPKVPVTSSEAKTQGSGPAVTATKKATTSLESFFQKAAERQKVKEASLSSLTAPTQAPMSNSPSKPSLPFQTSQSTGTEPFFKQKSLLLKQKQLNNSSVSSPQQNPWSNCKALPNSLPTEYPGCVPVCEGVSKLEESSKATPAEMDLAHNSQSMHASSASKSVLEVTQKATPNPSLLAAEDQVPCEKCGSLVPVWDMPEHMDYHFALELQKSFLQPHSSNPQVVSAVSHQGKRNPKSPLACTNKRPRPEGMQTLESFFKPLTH

PANC1 cells = experiment: MTS assay of cell proliferation, PANC1; type: cell-based, human; settings: for IC50: Homo sapiens; for −log(IC50) (95% CI): tested compound alone
How it was run: (§1)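 Cells grown in DMEM with 10% FBS at 37 °C and 5% CO2. Plated at 5 × 10^3 per well, grown 24 h, then exposed 24 or 72 h to test compound alone or in pairs: 10 μM bleomycin-type or 250 μM alkylating agent added to the lignan, or 10 μM lignan added to either. DMSO 0.2% final; vehicle controls. MTS/PMS for 4 h; A492; cell-free background. Triplicate; IC50 fit, 95% CI.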

pol λ binding to DNA = target: T2, pol λ binding to DNA (Homo sapiens, UniProt Q9UGP5); experiment: Polymerase–DNA interaction, electrophoretic mobility shift assay, pol λ; settings: for inhibition of DNA binding to polymerase (EMSA): honokiol up to 200 μM, polymerase in excess of DNA
T2 sequence (Q9UGP5 1-575): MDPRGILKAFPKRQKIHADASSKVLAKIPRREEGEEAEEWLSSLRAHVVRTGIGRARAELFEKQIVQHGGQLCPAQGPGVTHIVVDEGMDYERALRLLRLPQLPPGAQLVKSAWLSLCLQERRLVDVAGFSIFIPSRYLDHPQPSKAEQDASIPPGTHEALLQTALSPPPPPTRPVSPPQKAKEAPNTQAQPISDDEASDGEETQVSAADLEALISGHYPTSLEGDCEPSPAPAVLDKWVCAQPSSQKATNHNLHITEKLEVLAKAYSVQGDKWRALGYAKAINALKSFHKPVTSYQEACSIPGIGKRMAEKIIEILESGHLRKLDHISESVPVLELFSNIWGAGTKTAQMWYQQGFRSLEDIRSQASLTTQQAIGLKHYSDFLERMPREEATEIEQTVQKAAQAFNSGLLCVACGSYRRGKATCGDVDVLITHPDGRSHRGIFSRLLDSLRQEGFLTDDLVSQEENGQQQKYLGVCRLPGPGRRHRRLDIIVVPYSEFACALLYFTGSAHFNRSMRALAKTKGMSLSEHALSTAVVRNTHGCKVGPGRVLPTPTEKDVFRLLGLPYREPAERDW

[5] = target: DNA polymerase I from E. coli (Klenow fragment), Kf(exo-) (Escherichia coli, UniProt P00582, D355A/E357A); experiment: Steady-state primer extension assay, Kf; type: biochemical
pol η binding to DNA = target: T3, pol η binding to DNA (Homo sapiens, UniProt Q9Y253); experiment: Polymerase–DNA interaction, electrophoretic mobility shift assay, pol η; settings: native PAGE
T3 sequence (Q9Y253 1-713): T1 sequence (Q9Y253 1-713)

KF(exo-) binding to DNA = KF(exo-) binding to DNA (Escherichia coli, UniProt P00582, D355A/E357A); experiment: Polymerase–DNA interaction, electrophoretic mobility shift assay, KF; parameters: species or system E. coli; settings: native PAGE
pol β binding to DNA = pol β binding to DNA (Homo sapiens, UniProt P06746); experiment: Polymerase–DNA interaction, electrophoretic mobility shift assay, pol β; settings: for inhibition of DNA binding to polymerase (EMSA): honokiol up to 200 μM, polymerase in excess of DNA
[6] = tested on: HL60 promyelocytic leukemia cells; settings: mice xenografted with HL60 promyelocytic leukemia cells; cited from earlier work
rats = settings: dose of 100 mg/kg; cited from earlier work
A549 cells = experiment: MTS assay of cell proliferation, A549; type: cell-based, human; settings: A549, 24 h
How it was run: as §1

[7] = eq 3, factor on Km/Ki, 95% confidence limits
[8] = eq 3, residual catalysis with HNL bound, 95% confidence limits

C=CCc1ccc(O)c(-c2ccc(O)c(CC=C)c2)c1 [HNL, 2-(4-hydroxy-3-prop-2-enyl-phenyl)-4-prop-2-enyl-phenol]
solubility [1]: 200 µM (≈ 53.3 µg/mL)
crossing of blood–brain and blood–cerebrospinal fluid barriers [2]: crosses the blood–brain and blood–cerebrospinal fluid barriers
pIC50 [3]: 6.22
pKi ([3]; Ki, hyperbolic mixed-type inhibition fit (eq 3), vs dCTP, 95% confidence limits): 5.40
α [3, 7]: 0.55 (0.31, 0.79)
β [3, 8]: 0.20 (0.15, 0.25)
inhibition mechanism versus dCTP ([3]; steady-state kinetic analysis): mixed-type noncompetitive
pEC50 (GM12878 cells; another study): < 4.00
pEC50 (GM12878 cells; one study): < 3.00
honokiol off rate constant (pol β): 0.16 s⁻¹
pIC50 [4]: 5.00
pKi [4]: 4.70
α [4, 7]: 0.49 (0.12, 0.85)
β [4, 8]: 0.03 (–0.10, 0.15)
inhibition mechanism versus dCTP ([4]; steady-state kinetic analysis): linear mixed-type noncompetitive
IC50 (PANC1 cells; PANC-1, 24 h, read-out: −log(IC50) (95% CI), PANC1, 24 h, tested compound alone (converted)): 20 µM
IC50 (PANC1 cells; PANC-1, 72 h, read-out: −log(IC50) (95% CI), PANC1, 72 h, tested compound alone (converted)): 7.94 µM
−log(IC50) (95% CI) (PANC1 cells; PANC1, 24 h): 4.6 (4.5, 4.8)
−log(IC50) (95% CI) (PANC1 cells; PANC1, 72 h): 4.8 (4.7, 4.9)
pKi (pol λ binding to DNA): < 3.30
inhibition of DNA binding to polymerase (EMSA) (pol λ binding to DNA; listed as Honokiol): does not inhibit DNA binding
inhibition of DNA binding to polymerase (EMSA) (pol λ binding to DNA; listed as honokiol): did not inhibit the binding of the DNA to the polymerase
pIC50 [5]: 4.10
pKi [5]: 4.59
α [5, 7]: 0.48 (0.23, 0.74)
β [5, 8]: 0.16 (0.09, 0.23)
inhibition mechanism versus dCTP ([5]; steady-state kinetic analysis): mixed-type noncompetitive
inhibition of DNA binding to polymerase (EMSA) (pol η binding to DNA): does not inhibit DNA binding
inhibition of DNA binding to polymerase (EMSA) (KF(exo-) binding to DNA): does not inhibit DNA binding
pKi (pol β binding to DNA): < 3.30
inhibition of DNA binding to polymerase (EMSA) (pol β binding to DNA; listed as Honokiol): does not inhibit DNA binding
inhibition of DNA binding to polymerase (EMSA) (pol β binding to DNA; listed as honokiol): did not inhibit the binding of the DNA to the polymerase
prolonging life in xenografted mice [6]: effective in prolonging life
toxicity and side effects in rats (rats): nontoxic with no side effects
−log(IC50) (95% CI) (A549 cells; tested compound alone): 4.6 (4.5, 4.8)
IC50 (A549 cells; Homo sapiens, read-out: −log(IC50) (95% CI), A549, 24 h, tested compound alone (converted)): 25.1 µM

Reference: PMC5665024 (Chemical research in toxicology, 2017)
